Screening data deposited in PubChem by Johns Hopkins Ion Channel Center.
KCNQ1 block – inhibitors of human KCNQ1 potassium channel; CHO-K1 KCNQ1, FluxOR thallium flux fluorescence; active compounds read high; B-score at 10 µM; 310,000 tested, 1.3% active;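 active = compounds whose thallium flux B-score, printed positive for inhibition, exceeds three library SD while starting fluorescence stays within three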;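 also: channel opened by potassium depolarization with thallium stimulus after 20 min compound exposure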
KCNK3 inh – human KCNK3 channel inhibition, primary screen; 340,000 tested, 0.84% active; AID 602410; CHO-KCNK3 thallium flux, FluxOR fluorescence; active compounds read low; B-score at 10 µM;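 active = B-score under library mean minus 4 SD, starting fluorescence ratio at most library mean plus 5 SD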;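 also: more negative B-score means stronger inhibition of thallium flux through KCNK3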
Target sequence (O14649 whole entry, looked up): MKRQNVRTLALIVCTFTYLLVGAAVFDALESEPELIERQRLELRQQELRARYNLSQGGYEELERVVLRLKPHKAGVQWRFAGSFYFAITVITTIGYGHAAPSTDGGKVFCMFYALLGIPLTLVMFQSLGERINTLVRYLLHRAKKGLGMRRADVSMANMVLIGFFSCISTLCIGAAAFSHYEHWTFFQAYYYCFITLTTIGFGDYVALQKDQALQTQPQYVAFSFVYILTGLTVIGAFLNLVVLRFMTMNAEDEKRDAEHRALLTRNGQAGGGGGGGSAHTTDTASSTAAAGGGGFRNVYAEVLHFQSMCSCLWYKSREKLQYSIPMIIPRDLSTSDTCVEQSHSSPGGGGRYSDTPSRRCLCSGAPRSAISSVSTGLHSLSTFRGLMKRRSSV
KCNK9 block – inhibitors of human KCNK9 two-pore domain potassium channel; Q9NPC2; HEK293 KCNK9, FluxOR thallium flux fluorescence; active compounds read low; B-score at 10 µM; 310,000 tested, 1.2% active;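 active = ratio B-score over 3 SD below the library mean, with starting fluorescence within 5 SD of its mean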;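 also: negative B-score means less thallium flux so channel inhibition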
Kir21 block – Kir2.1 (mouse) channel inhibition | P35561 | HEK293-Kir2.1, FluxOR thallium flux fluorescence; active compounds read low | B-score at 10 µM | 310,000 tested, 0.85% active;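 active = fluorescence ratio B-score at or below minus 3 SD of library scores, with starting-brightness B-score within 2 SD, cut at about -4.2 in these data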;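 also: channel flux triggered by added potassium and thallium sulfate stimulus; B-score of peak minus minimum fluorescence over baseline after thallium stimulus; more negative B-score means stronger Kir2.1 block with less thallium influx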
KCNQ1 pot – potentiates or activates the human KCNQ1 potassium channel. P51787. CHO-K1 KCNQ1, thallium flux FluxOR fluorescence; active compounds read high. B-score at 10 µM. 310,000 tested, 0.35% active. AID 2648;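 active = fluorescence ratio B-score, a plate-corrected score, at least three library SD, with initial intensity B-score within 5 SD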
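Test system: CHO-K1 cells stably expressing KCNQ1 / Medium: assay buffer / Also added: depolarizing K+/Tl+ stimulus, K2SO4 and Tl2SO4 each 12.5 mM in 5x stock / Incubation: 90 min dye loading and 20 min compound exposure, both at room temperature / Signal: thallium influx via FluxOR fluorescence, kinetic imaging / Evaluation: B score of baseline-normalized fluorescence ratio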
hERG rescue – hERG (human) protection from proarrhythmic block; activation (rescue from dofetilide block), less the hit threshold, % at 10 µM; 310,000 tested, 0.51% active; AID 1511; CHO-hERG, FluxOR thallium flux, dofetilide IC70 present; Q12809;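 active = activation above the mean of controls blocked by dofetilide plus 5 SD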;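 also: thallium influx through hERG after potassium depolarization seen as dye fluorescence rise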
KCNK9 inh conf – confirmation of human KCNK9 potassium channel inhibitors | inhibition, % at 10 µM | 4,900 tested, 43% active | shares compounds with KCNK9 block | HEK293 KCNK9 cells, FluxOR thallium flux fluorescence;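 active = thallium signal inhibited by more than 5 SD of the compound-free buffer control wells, on both duplicate plates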
Kir21 sel – mouse Kir2.1 off-target activity of KCNK9 modulators; AID 492993; 4,900 tested, 4% active; Kir2.1 cells, FluxOR thallium flux fluorescence; inhibition, % at 10 µM; shares compounds with KCNK9 block;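 active = thallium signal drop more than 5 SD beyond the mean of the no-compound control wells, seen in both duplicate plates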;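 also: signal is fluorescence rise after thallium addition divided by baseline fluorescence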
HEK293 Tl ctr – non-induced cell nonspecific activity of KCNK9 modulators | shares compounds with KCNK9 block | non-induced KCNK9-HEK293, FluxOR thallium flux | inhibition, % at 10 µM | 4,900 tested, 40% active;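 active = thallium signal drop beyond 5 SD of the untreated control mean, on both duplicate plates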
Hits are given with their value; . = inactive; / = not tested or not shown. Only some compounds are listed: those with a hit (about 3.7% of all), similar ones and a draw of the others.

SMILES	KCNQ1 block	KCNK3 inh	KCNK9 block	Kir21 block	KCNQ1 pot	hERG rescue	KCNK9 inh conf	Kir21 sel	HEK293 Tl ctr
COc1ccccc1Cc1noc(COc2cccc(C)c2C)n1	.	.	.	.	.	.	.	.	.
CCOc1ccccc1C1C(C(=O)Nc2ccccc2OC)=C(C)Nc2nnnn21 (centres undefined)	.	.	.	.	.	.	/	/	/
CC(C)(C)c1ccc(/C=C2\Oc3cc(O)ccc3C2=O)cc1	.	.	.	.	.	.	/	/	/
COc1ccc2[nH]c(C(=O)N/N=C/c3ccc(O)cc3O)cc2c1	.	.	.	.	.	.	/	/	/
C[C@H]1CN=C(Nc2ccccc2)N1CCCC1CCCCC1	.	.	.	.	.	.	/	/	/
C/C(=N\Nc1ncc(Cl)cc1Cl)c1ccccn1	11	.	-10	.	.	.	50%	.	36%
COc1ccc(CNCC(O)(c2ccc(F)cc2)c2ccc(F)cc2)cc1OC	.	.	.	.	.	.	/	/	/
CN(C)CCCN(C(=O)c1ccc(C(=O)c2ccccc2)cc1)c1nc2c(F)cccc2s1	.	.	.	.	.	.	.	.	.
COc1cccc(CN(C)Cc2nc(Cc3ccccc3Cl)no2)c1	.	.	.	.	.	.	.	.	.
COc1cc2c(cc1OC)C(C)N(C(=O)c1ccc(Cl)c(S(=O)(=O)N3CCCCC3)c1)CC2 (centres undefined)	.	.	-11	.	.	.	32%	.	.
CCc1cccc(NC(=S)N2CCC(c3ccccc3)C2)c1 (centres undefined)	.	.	.	.	.	.	.	.	.
Cc1cccc(NC(=O)CSCC(=O)Nc2ccccc2N2CCCCC2)c1	.	.	.	.	.	.	/	/	/
Cc1cccc(NC(=O)CN2C(=O)COc3ccc(Cl)cc32)c1	.	.	.	.	.	.	/	/	/
O=C(NC1CCCCC1)C1CCCN(S(=O)(=O)c2cccc3cccnc23)C1 (centres undefined)	.	.	.	.	.	.	/	/	/
O=c1cc(/C=C/c2ccccc2)oc2c1ccc1ccccc12	.	.	-8.3	.	.	.	.	.	.
O=C(Nc1ccccc1Cc1ccccc1)c1oc2ccccc2c1COc1ccccc1	.	.	-8.74	.	.	.	51.0%	.	31.0%
O=C(CC1C(=O)NCCN1CC(c1ccccc1)c1ccccc1)NC1CC1 (centres undefined)	.	.	.	.	.	.	/	/	/
CCc1nc(N2CCN(C(=O)c3ccco3)CC2)c2c3c(sc2n1)CCCC3	.	.	-10	.	.	.	50%	.	.
N=C1/C(=C\c2ccc(-c3ccc(C(=O)O)cc3)o2)C(=O)N=C2SC=C(c3ccccc3)N12	.	.	.	.	.	.	/	/	/
CC(=O)c1ccc(NC(=O)c2ccc(NC(=O)c3ccco3)cc2)cc1	.	.	.	.	.	.	/	/	/
C=CCn1c(SCc2csc(C)n2)nc2sc3c(c2c1=O)CCC(C)C3 (centres undefined)	.	.	.	.	.	.	.	.	.
Cc1cc(OCc2ccc(F)cc2)nc(-c2ccccc2O)n1	.	.	-10	.	.	.	66%	.	37%
Fc1cc(Br)ccc1Nc1nc2ccccc2n2nnnc12	.	.	.	.	.	.	/	/	/
COc1ccc(C2=NS(=O)(=O)N(C)C(C(=O)N3CCc4ccccc4C3)=C2)cc1OC	.	.	.	.	.	.	/	/	/
COc1ccccc1OCCNC(=O)CN1C(=O)NC2(CCCC2)C1=O	/	.	/	/	/	/	/	/	/
SMILES	KCNQ1 block	KCNK3 inh	KCNK9 block	Kir21 block	KCNQ1 pot	hERG rescue	KCNK9 inh conf	Kir21 sel	HEK293 Tl ctr
CCCC(=O)N(CCN(Cc1ccccc1)C(=O)CCC)Cc1ccccc1	.	.	.	.	.	.	/	/	/
CCC(=O)Nc1cc(-c2nn(C)c(=O)c3ccccc23)ccc1N1CCOCC1	.	.	.	.	.	.	/	/	/
COc1ccc(C(=O)Nn2c(SCc3cccc([N+](=O)[O-])c3)nc3ccccc3c2=O)cc1	.	.	-12.3	.	.	.	68.0%	.	31.5%
CN1OC[C@@H]2CN(Cc3cc(Cl)cc(Cl)c3)[C@H](c3cccc(-c4ccccc4)c3)C[C@@H]21	/	.	/	/	/	/	/	/	/
COc1ccc(CN2CCN(Cc3ccccc3C(F)(F)F)CC2)c(OC)c1	.	.	.	.	.	.	.	.	.
CC(=O)n1cc([C@H]2C=C(C(=O)N3CCN(Cc4ccc5c(c4)OCO5)CC3)O[C@@H](OCCCCO)C2)c2ccccc21	.	.	.	.	.	.	/	/	/
c1ccc(-c2nc(-c3nccc4ccccc34)oc2-c2ccccc2)cc1	.	.	.	.	.	.	.	.	.
O=C(c1cc(COc2ccc(F)cc2F)on1)N1CCCC(c2ccccc2)C1 (centres undefined)	.	.	.	.	.	.	.	.	36%
Oc1ccccc1-n1nc2ccc3nonc3c2n1	.	.	.	.	.	.	/	/	/
Cc1cc(C(=O)NC2CC(C)(C)Cc3c2cnn3-c2ccc(F)cc2)no1 (centres undefined)	.	.	.	.	.	.	/	/	/
Cc1cccc(Nc2nc(NCc3ccco3)nc(N)c2[N+](=O)[O-])c1	.	.	.	.	.	.	/	/	/
COc1ccc(S(=O)(=O)n2ccc(-c3cnc(-c4ccccc4)s3)n2)cc1	.	.	-9.99	.	.	.	.	.	31.0%
COc1ccc(CSCC(=O)Nc2ccc(S(=O)(=O)N3CCCCCC3)cc2)cc1	.	.	.	.	.	.	.	.	.
CCCCc1ccc(NC(=O)CN(C)CC(=O)Nc2ccccc2Cl)cc1	.	.	.	.	.	.	.	.	.
Cc1nc(N)nc(N)c1/C=C/C(C)(C)c1ccc(Cl)cc1	.	.	.	.	.	.	/	/	/
Cc1ccc(NC(=O)CSc2ccccc2)cc1S(=O)(=O)N1CCCCC1	/	.	/	/	/	/	/	/	/
CCOC(=O)c1c(C)[nH]c(C)c1C(=O)CSc1nc2ccccc2c(=O)n1-c1ccccc1C	.	.	-9.6	.	.	.	32%	.	34%
O=C(c1cc(Br)c[nH]1)N1CCSCC1	.	.	.	.	.	.	/	/	/
Nc1ccccc1SSc1ccccc1N	.	.	.	.	.	.	/	/	/
C/C(=N\NC(=S)NCCc1ccccc1)c1ccc(Cl)cc1Cl	.	.	.	.	.	.	.	.	.
